Assay results taken from ChEMBL document CHEMBL1629494, “New amino acid esters of salicylanilides active against MDR-TB and other microbes” (Eur J Med Chem, 2010).
Values after ≈ are worked out from the molar mass of the structure shown.

Tests used:
Aspergillus fumigatus [1] = test: Antifungal activity against Aspergillus fumigatus 231 after 24 hrs by broth microdilution method; type: functional; conditions: Aspergillus fumigatus, 231, 24 h
Trichosporon beigelii [2] = test: Antifungal activity against Trichosporon beigelii 1188 after 48 hrs by broth microdilution method; type: functional; conditions: Trichosporon beigelii, 1188, 48 h
Pichia kudriavzevii [3] = test: Antifungal activity against Candida krusei E28 after 48 hrs by broth microdilution method; type: functional; conditions: E28, 48 h
Aspergillus fumigatus [4] = test: Antifungal activity against Aspergillus fumigatus 231 after 48 hrs by broth microdilution method; type: functional; conditions: Aspergillus fumigatus, 231, 48 h
Nakaseomyces glabratus [5] = test: Antifungal activity against Candida glabrata 20/I after 48 hrs by broth microdilution method; type: functional
[6] = system: Mycobacterium tuberculosis; test: Antimycobacterial activity against Mycobacterium tuberculosis H37Rv 331/88 after 21 days by micromethod; type: functional; conditions: H37Rv 331/88, 504 h
Procedure, shortened: (§1)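 Micromethod in Sula semisynthetic medium, with compounds added as DMSO solutions at 1000, 500, 250, 125, 62, 32, 16, 8, 4, 2, 1, 0.5, 0.25. Inoculum dilutions: H37Rv 10^-3; M. avium 330/88 10^-5; M. kansasii 235/80 10^-4; M. kansasii 6509/96 10^-5. Incubated at 37 °C, read at 14 and 21 days, and at 7 days for M. kansasii. MIC was the lowest concentration inhibiting growth.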

Mycobacterium kansasii [7] = test: Antimycobacterial activity against Mycobacterium kansasii 6509/96 after 7 days by micromethod; type: functional; conditions: 6509/96, 168 h; procedure, shortened: as §1
[8] = system: Trichophyton mentagrophytes; test: Antifungal activity against Trichophyton mentagrophytes after 24 hrs by broth microdilution method; type: functional
Pichia kudriavzevii [9] = test: Antifungal activity against Candida krusei E28 after 24 hrs by broth microdilution method; type: functional; conditions: E28, 24 h
Candida tropicalis [10] = test: Antifungal activity against Candida tropicalis 156 after 48 hrs by broth microdilution method; type: functional; conditions: Candida tropicalis, 156, 48 h
[11] = Lipophilicity, log P of the compound; type: physicochemical; conditions: octanol/water
Mycobacterium avium [12] = test: Antimycobacterial activity against Mycobacterium avium; type: functional
Mycobacterium avium [13] = test: Antimycobacterial activity against multidrug-resistant Mycobacterium avium 330/88 after 14 days by micromethod; type: functional; conditions: 330/88, 336 h; procedure, shortened: as §1
[14] = system: Trichophyton mentagrophytes; test: Antifungal activity against Trichophyton mentagrophytes after 48 hrs by broth microdilution method; type: functional
Mycobacterium kansasii [15] = test: Antimycobacterial activity against Mycobacterium kansasii 235/80 after 14 days by micromethod; type: functional; conditions: 235/80, 336 h; procedure, shortened: as §1
Mycobacterium kansasii [16] = test: Antimycobacterial activity against Mycobacterium kansasii 235/80 after 7 days by micromethod; type: functional; conditions: 235/80, 168 h; procedure, shortened: as §1
Lichtheimia corymbifera [17] = test: Antifungal activity against Absidia corymbifera 272 after 24 hrs by broth microdilution method; type: functional; conditions: Lichtheimia corymbifera, 272, 24 h
Candida tropicalis [18] = test: Antifungal activity against Candida tropicalis 156 after 24 hrs by broth microdilution method; type: functional; conditions: Candida tropicalis, 156, 24 h
Mycobacterium kansasii [19] = test: Antimycobacterial activity against Mycobacterium kansasii 6509/96 after 14 days by micromethod; type: functional; conditions: 6509/96, 336 h; procedure, shortened: as §1
Candida albicans [20] = test: Antifungal activity against Candida albicans ATCC 44859 after 24 hrs by broth microdilution method; type: functional; conditions: ATCC 44859, 24 h
[21] = system: Mycobacterium tuberculosis; test: Antimycobacterial activity against Mycobacterium tuberculosis H37Rv 331/88 after 14 days by micromethod; type: functional; conditions: H37Rv 331/88, 336 h; procedure, shortened: as §1
Trichosporon beigelii [22] = test: Antifungal activity against Trichosporon beigelii 1188 after 24 hrs by broth microdilution method; type: functional; conditions: Trichosporon beigelii, 1188, 24 h
Mycobacterium kansasii [23] = test: Antimycobacterial activity against Mycobacterium kansasii; type: functional
Mycobacterium avium [24] = test: Antimycobacterial activity against multidrug-resistant Mycobacterium avium 330/88 after 21 days by micromethod; type: functional; conditions: 330/88, 504 h; procedure, shortened: as §1
Candida albicans [25] = test: Antifungal activity against Candida albicans ATCC 44859 after 48 hrs by broth microdilution method; type: functional; conditions: ATCC 44859, 48 h
Nakaseomyces glabratus [26] = test: Antifungal activity against Candida glabrata 20/I after 24 hrs by broth microdilution method; type: functional
Mycobacterium kansasii [27] = test: Antimycobacterial activity against Mycobacterium kansasii 235/80 after 21 days by micromethod; type: functional; conditions: 235/80, 504 h; procedure, shortened: as §1
[28] = system: Mycobacterium tuberculosis; test: Antimycobacterial activity against drug-sensitive Mycobacterium tuberculosis; type: functional
Mycobacterium kansasii [29] = test: Antimycobacterial activity against Mycobacterium kansasii 6509/96 after 21 days by micromethod; type: functional; conditions: 6509/96, 504 h; procedure, shortened: as §1
Lichtheimia corymbifera [30] = test: Antifungal activity against Absidia corymbifera 272 after 48 hrs by broth microdilution method; type: functional; conditions: Lichtheimia corymbifera, 272, 48 h

## CC(=O)N[C@@H](Cc1ccccc1)C(=O)Oc1ccc(Cl)cc1C(=O)Nc1ccc(Br)cc1
Aspergillus fumigatus [1]
  MIC: 125 µM (≈ 64.5 µg/mL)
Trichosporon beigelii [2]
  MIC: > 125 µM
Pichia kudriavzevii [3]
  MIC: > 125 µM
Aspergillus fumigatus [4]
  MIC: > 125 µM
Nakaseomyces glabratus [5]
  MIC: > 125 µM
[6]
  MIC: 2 µM (≈ 1.03 µg/mL)
Mycobacterium kansasii [7]
  MIC: 4 µM (≈ 2.06 µg/mL)
[8]
  MIC: > 125 µM
Pichia kudriavzevii [9]
  MIC: 125 µM (≈ 64.5 µg/mL)
Candida tropicalis [10]
  MIC: > 125 µM
[11]
  logP: 4.83
Mycobacterium avium [12]
  MIC: 1 µM (≈ 0.516 µg/mL)
Mycobacterium avium [13]
  MIC: 4 µM (≈ 2.06 µg/mL)
[14]
  MIC: > 125 µM
Mycobacterium kansasii [15]
  MIC: 4 µM (≈ 2.06 µg/mL)
Mycobacterium kansasii [16]
  MIC: 4 µM (≈ 2.06 µg/mL)
Lichtheimia corymbifera [17]
  MIC: 125 µM (≈ 64.5 µg/mL)
Candida tropicalis [18]
  MIC: > 125 µM
Mycobacterium kansasii [19]
  MIC: 4 µM (≈ 2.06 µg/mL)
Candida albicans [20]
  MIC: 125 µM (≈ 64.5 µg/mL)
[21]
  MIC: 2 µM (≈ 1.03 µg/mL)
Trichosporon beigelii [22]
  MIC: 125 µM (≈ 64.5 µg/mL)
Mycobacterium kansasii [23]
  MIC: 1 µM (≈ 0.516 µg/mL)
Mycobacterium avium [24]
  MIC: 8 µM (≈ 4.13 µg/mL)
Candida albicans [25]
  MIC: > 125 µM
Nakaseomyces glabratus [26]
  MIC: > 125 µM
Mycobacterium kansasii [27]
  MIC: 4 µM (≈ 2.06 µg/mL)
[28]
  MIC: 1 µM (≈ 0.516 µg/mL)
Mycobacterium kansasii [29]
  MIC: 8 µM (≈ 4.13 µg/mL)
Lichtheimia corymbifera [30]
  MIC: > 125 µM
